Test results as given in article PMC7274092 (Nature biomedical engineering, 2020).

How the values were obtained:
[1] = Diffusion-ordered NMR spectroscopy; assay type: physicochemical; conditions: approximated from DOSY diffusion rate by the Stokes-Einstein relationship
liver and kidney = assay: Biocompatibility of CB[7]-PEG in healthy rats; assay type: in vivo, Sprague Dawley rats; conditions: s.c. 0.2 mg/kg once daily for six weeks, n=4
In short: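 Healthy 10-week-old Sprague Dawley rats (n=4) received CB[7]-PEG at 0.2 mg/kg s.c. in PBS (pH 7.4) once daily for six weeks. […] Blood chemistry was run on an automated analyzer from samples taken on days 14, 28 and 42. At endpoint, liver and kidney were collected for single-blinded histopathology.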

[2] = insulin hexamer, for comparison; cited from earlier work

## CC[C@H](C)[C@H](NC(=O)[C@@H]1CCCN1C(=O)CNC(=O)[C@H](Cc1ccccc1)NC(=O)[C@H](CC(N)=O)NC(=O)[C@H](CC(N)=O)NC(=O)[C@H](CO)NC(=O)[C@H](CO)NC(=O)[C@H](Cc1c[nH]cn1)NC(=O)[C@@H](NC(=O)[C@H](CC(C)C)NC(=O)[C@H](Cc1ccccc1)NC(=O)[C@H](CC(N)=O)NC(=O)[C@H](C)NC(=O)[C@H](CC(C)C)NC(=O)[C@H](CCCNC(=N)N)NC(=O)[C@H](CCC(N)=O)NC(=O)[C@@H](NC(=O)[C@H](C)NC(=O)[C@@H]1CSSC[C@H](NC(=O)[C@@H](N)CCCCN)C(=O)N[C@@H](CC(N)=O)C(=O)N[C@@H]([C@@H](C)O)C(=O)N[C@@H](C)C(=O)N[C@@H]([C@@H](C)O)C(=O)N1)[C@@H](C)O)C(C)C)C(=O)N[C@@H](CC(C)C)C(=O)N1CCC[C@H]1C(=O)N1CCC[C@H]1C(=O)N[C@H](C(=O)N[C@@H](CC(N)=O)C(=O)N[C@H](C(=O)NCC(=O)N[C@@H](CO)C(=O)N[C@@H](CC(N)=O)C(=O)N[C@H](C(=O)N[C@@H](Cc1ccc(O)cc1)C(N)=O)[C@@H](C)O)C(C)C)[C@@H](C)O [pramlintide]
[1]
  hydrodynamic radius (Rh): 1.2 nm

## cucurbit[7]uril-conjugated polyethylene glycol [CB[7]-PEG]
Liver and kidney
  blood chemistry and liver/kidney histopathology vs untreated controls: No differences

## insulin aspart
[1]
  hydrodynamic radius (Rh): ~2.2 nm

## insulin hexamer: hexameric association state of insulin
[2]
  hydrodynamic radius: approximately 2.8 nm
